# Data: ChEMBL document CHEMBL1150813, “Triterpene saponins from Vietnamese ginseng (Panax vietnamensis) and their hepatocytoprotective activity” (J Nat Prod, 2001)
# pIC50: −log10 of the molar value.
# Columns and labels:
# Format in all cases: functional
# [1] = tested on: Hepatocyte; test: Hepatoprotective activity against D-galactosamine/TNFalpha-induced cell death in mouse hepatocytes assessed cell survival rate at 100 uM administered before 30 mins of TNFalpha challenge measured after 18 hrs by MTT assay
# Method in brief: (§1)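 Primary mouse hepatocytes, isolated by collagenase perfusion, were cultured in William's E medium with 10% calf serum, dexamethasone and insulin at 1.5×10^4 cells/well. TNF-α (100 ng/mL) was added 30 min later. Viability was read by MTT after 18 h. Values are mean ± SD, n = 4 (normal and control n = 8), with Student's t-test versus control.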
# [2] = tested on: Hepatocyte; test: Hepatoprotective activity in mouse hepatocytes assessed inhibition of D-galactosamine/TNFalpha-induced cell death at 100 uM administered before 30 mins of TNFalpha challenge measured after 18 hrs; method in brief: as §1
# [3] = tested on: Hepatocyte; test: Hepatoprotective activity in mouse hepatocytes assessed inhibition of D-galactosamine/TNFalpha-induced cell death at 50 uM administered before 30 mins of TNFalpha challenge measured after 18 hrs; method in brief: as §1
# [4] = tested on: Hepatocyte; test: Hepatoprotective activity in mouse hepatocytes assessed protection against D-galactosamine/TNFalpha-induced cell death at 200 uM administered before 30 mins of TNFalpha challenge measured after 18 hrs; method in brief: as §1
# [5] = tested on: Hepatocyte; test: Hepatoprotective activity in mouse hepatocytes assessed inhibition of D-galactosamine/TNFalpha-induced cell death dosed administered before 30 mins of TNFalpha challenge measured after 18 hrs; method in brief: as §1
# [6] = tested on: Hepatocyte; test: Hepatoprotective activity in mouse hepatocytes assessed protection against D-galactosamine/TNFalpha-induced cell death at 100 uM administered before 30 mins of TNFalpha challenge measured after 18 hrs; method in brief: as §1
# [7] = tested on: Hepatocyte; test: Hepatoprotective activity against D-galactosamine/TNFalpha-induced cell death in mouse hepatocytes assessed cell survival rate at 200 uM administered before 30 mins of TNFalpha challenge measured after 18 hrs by MTT assay; method in brief: as §1
# [8] = tested on: Hepatocyte; test: Hepatoprotective activity in mouse hepatocytes assessed protection against D-galactosamine/TNFalpha-induced cell death at 50 uM administered before 30 mins of TNFalpha challenge measured after 18 hrs; method in brief: as §1
# [9] = tested on: Hepatocyte; test: Hepatoprotective activity against D-galactosamine/TNFalpha-induced cell death in mouse hepatocytes assessed cell survival rate at 50 uM administered before 30 mins of TNFalpha challenge measured after 18 hrs by MTT assay; method in brief: as §1
# [10] = tested on: Hepatocyte; test: Hepatoprotective activity in mouse hepatocytes assessed inhibition of D-galactosamine/TNFalpha-induced cell death at 200 uM administered before 30 mins of TNFalpha challenge measured after 18 hrs; method in brief: as §1
# [11] = tested on: Hepatocyte; test: Hepatoprotective activity against D-galactosamine/TNFalpha-induced cell death in mouse hepatocytes assessed cell survival rate at 25 uM administered before 30 mins of TNFalpha challenge measured after 18 hrs by MTT assay; method in brief: as §1
# [12] = tested on: Hepatocyte; test: Hepatoprotective activity against D-galactosamine/TNFalpha-induced cell death in mouse hepatocytes assessed cell survival rate at 12.5 uM administered before 30 mins of TNFalpha challenge measured after 18 hrs by MTT assay; method in brief: as §1
# [13] = tested on: Hepatocyte; test: Hepatoprotective activity in mouse hepatocytes assessed protection against D-galactosamine/TNFalpha-induced cell death at 12.5 uM administered before 30 mins of TNFalpha challenge measured after 18 hrs; method in brief: as §1
# [14] = tested on: Hepatocyte; test: Hepatoprotective activity in mouse hepatocytes assessed protection against D-galactosamine/TNFalpha-induced cell death at 25 uM administered before 30 mins of TNFalpha challenge measured after 18 hrs; method in brief: as §1
# [15] = tested on: Hepatocyte; test: Hepatoprotective activity in mouse hepatocytes assessed inhibition of D-galactosamine/TNFalpha-induced cell death at 25 uM administered before 30 mins of TNFalpha challenge measured after 18 hrs; method in brief: as §1
# [16] = tested on: Hepatocyte; test: Hepatoprotective activity in mouse hepatocytes assessed inhibition of D-galactosamine/TNFalpha-induced cell death at 12.5 uM administered before 30 mins of TNFalpha challenge measured after 18 hrs; method in brief: as §1
SMILES,Survival [1] [%],inhibition (INH) [2] [%],inhibition (INH) [3] [%],Activity [4] [%],pIC50 [5],Activity [6] [%],Survival [7] [%],Activity [8] [%],Survival [9] [%],inhibition (INH) [10] [%],Survival [11] [%],Survival [12] [%],Activity [13] [%],Activity [14] [%],inhibition (INH) [15] [%],inhibition (INH) [16] [%]
CC(C)=CCC[C@](C)(O)[C@H]1CC[C@]2(C)[C@@H]1[C@H](O)C[C@@H]1[C@@]3(C)CC[C@H](O)C(C)(C)[C@@H]3[C@@H](O[C@@H]3O[C@H](CO)[C@@H](O)[C@H](O)[C@H]3O)C[C@]12C [GINSENOSIDE RH1],40.8,36.6,27.4,34.3,3.98,15.6,54,11.7,38.1,80.5,,,,,,
CC(C)=CCC[C@](C)(O[C@@H]1O[C@H](CO)[C@@H](O)[C@H](O)[C@H]1O)[C@H]1CC[C@]2(C)[C@@H]1[C@H](O)C[C@@H]1[C@@]3(C)CC[C@H](O)C(C)(C)[C@@H]3[C@@H](O[C@@H]3O[C@H](CO)[C@@H](O)[C@H](O)[C@H]3O[C@@H]3O[C@@H](C)[C@H](O)[C@@H](O)[C@H]3O)C[C@]12C [GINSENOSIDE RE],41.2,37,21.1,31.9,3.92,15.9,52.4,8.9,36.4,74.3,,,,,,
CC(=O)OC[C@H]1O[C@@H](O[C@H]2C[C@]3(C)[C@H](C[C@@H](O)[C@@H]4[C@@H]([C@]5(C)CC[C@@H](C(C)(C)O)O5)CC[C@]43C)[C@@]3(C)CC[C@H](O)C(C)(C)[C@H]23)[C@H](O[C@@H]2O[C@H](C)[C@@H](O)[C@H](O)[C@@H]2O)[C@@H](O)[C@@H]1O [VINA-GINSENOSIDE R1],57,89.8,51.7,,4.33,71.5,,29,45.6,,33.1,,,,,
COc1cc(C2Oc3cc([C@H]4Oc5cc(O)cc(O)c5C(=O)[C@@H]4O)ccc3OC2CO)ccc1O (stereo partly drawn) [SILIBININ],,,149.7,,4.85,,,64.3,75,,60,43.1,17.3,42.8,99.7,43.4
